ChEMBL document CHEMBL1134792, “Antimitotic antitumor agents: synthesis, structure-activity relationships, and biological characterization of N-aryl-N'-(2-chloroethyl)ureas as new selective alkylating agents” (J Med Chem, 2001)
Activity calls are given as the source filed them. The calls are words filed in the database; no cut-off is given here.

What was measured:
[1] = system: CHO; assay: Dose required to inhibit cell growth was determined against CHO cell line; type: functional, cell-based; conditions: Cricetulus griseus
In short: (§1)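 Alamar Blue growth assay. (1–5) × 10^3 cells per well preincubated 24 h, then exposed to increasing drug concentrations for 72 h at 37 °C. Medium replaced with PBS containing 20% Alamar Blue, fluorescence read at 485/590 nm. IC50 is the dose inhibiting growth by 50%.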

[2] = target: T1, Glutathione reductase, mitochondrial (Homo sapiens) (UniProt P00390); assay: Glutathione reductase activity was measured after incubation with a conc. of 500 uM; type: functional
T1 sequence (whole entry): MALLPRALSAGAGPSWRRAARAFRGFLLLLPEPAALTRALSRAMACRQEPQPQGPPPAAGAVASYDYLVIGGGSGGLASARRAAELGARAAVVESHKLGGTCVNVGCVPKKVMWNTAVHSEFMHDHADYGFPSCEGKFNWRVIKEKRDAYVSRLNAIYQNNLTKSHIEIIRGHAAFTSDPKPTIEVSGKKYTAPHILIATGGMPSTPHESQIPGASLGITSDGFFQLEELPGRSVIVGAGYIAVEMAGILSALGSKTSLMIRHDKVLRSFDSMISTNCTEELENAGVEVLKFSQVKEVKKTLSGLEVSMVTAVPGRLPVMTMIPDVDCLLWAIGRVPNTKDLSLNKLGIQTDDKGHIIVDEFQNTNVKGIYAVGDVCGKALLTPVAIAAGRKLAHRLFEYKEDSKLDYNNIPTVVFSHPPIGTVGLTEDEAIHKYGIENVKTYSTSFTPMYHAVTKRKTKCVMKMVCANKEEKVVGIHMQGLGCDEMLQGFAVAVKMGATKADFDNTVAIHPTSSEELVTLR
In short: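 Purified glutathione reductase (0.016 U/mL) with 100 µM NADPH, 1 mM EDTA, 1 mg/mL BSA and 500 µM drug (from 2% ethanol solution) in 0.1 M phosphate pH 7.4, preincubated 60 min at 30 °C. GSSG was then added for 60 min at 30 °C. Activity is the […] over 3 min, as % of no-drug control, in triplicate.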

[3] = system: HT-29; assay: Dose required to inhibit cell growth was determined against HT-29 cell line of human adenocarcinoma; type: functional, cell-based; in short: as §1
[4] = system: K562; assay: Dose required to inhibit cell growth was determined against K562 cell line of chronic myelogenous leukemia; type: functional, cell-based; conditions: Homo sapiens; in short: as §1
[5] = system: L1210; assay: Dose required to inhibit cell growth was determined against L1210 cell line of murine lymphocytotic leukemia; type: functional, cell-based; conditions: Mus musculus; in short: as §1
[6] = system: MDA-MB-231; assay: Beta tubulin alkylation activity in MDA-MB-231 cells; type: functional, Homo sapiens; set-up: concentration or dose not given beside the values
In short: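 MDA-MB-231 cells (~5 × 10^6), exponentially growing, exposed to 30 μM compound for 24 h at 37 °C. Lysed in Laemmli buffer, run on 10% SDS-PAGE, immunoblotted with anti-β-tubulin (TUB 2.1, 1:500) and peroxidase anti-mouse secondary, ECL detection. Normal and alkylated band densities integrated to give % alkylated β-tubulin. Representative of three experiments.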

[7] = system: MDA-MB-231; assay: Dose required to inhibit cell growth was determined against MDA-MB-231 cell line of human non-hormone dependent breast carcinoma; type: functional, cell-based; in short: as §1
[8] = system: LoVo; assay: Dose to inhibit cell growth determined against LoVo cell line of human adenocarcinoma; type: functional, cell-based; in short: as §1
[9] = system: P388; assay: Dose required to inhibit cell growth was determined against P388D1 cell line of murine lymphocytotic leukemia; type: functional, cell-based; conditions: Mus musculus; in short: as §1
[10] = Alkylating activity by using 4-(4-nitrobenzyl)-pyridine(NBP) colorimetric assay
In short: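 NBP colorimetric assay. Drug at 400 nmol/mL in ethanol was mixed with 10% NBP in ethanol and 50 mM sodium acetate pH 4.3, then heated at 80 °C for 60, 90, 120 or 150 min. Samples were chilled and basified with KOH/ethanol, and A570 was read against a drug-free blank. The alkylation rate (A570/min) is the slope of a linear regression of absorbance vs time. Mean ± SD of ≥3 independent experiments.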

[11] = Glutathione activity was measured after incubation with a conc. of 500 uM
In short: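 Cell-free thiol assay. GSH 500 µM with 1 mM EDTA and 500 µM drug (from 2% ethanol solution) in 0.1 M phosphate buffer pH 7.4, 60 min at room temperature. DTNB (0.133 mM) was then added and A412 read. Reported as % of no-drug control, in triplicate.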

[12] = system: MDA-MB-231; assay: DNA damages caused in MDA-MB-231 cells after 2 hr compound exposure to 400 uM concentration; type: functional, Homo sapiens
In short: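 Growing MDA-MB-231 cells held 2 h at 37 °C in medium with or without 400 μM compound. Cells washed in cold PBS and lysed in Tris/SDS/EDTA/deferoxamine/proteinase K buffer. DNA isolated by salting out, then 3'-end labeled by T4 DNA polymerase nucleotide exchange. Incorporated radioactivity measured by dot filtration, expressed as dCps exchanged/ng DNA. Means ± SD, ≥3 determinations.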

[13] = system: MDA-MB-231; assay: Dose required to inhibit cell growth was determined against MDA-MB-231 cell line of human non-hormone dependent breast carcinoma; NA= Not active represents IC50 >400 uM; type: functional, cell-based
In short: (§2)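 Alamar Blue growth-inhibition assay. Cells ((1–5) × 10³ per well) were preincubated for 24 h, then exposed to increasing drug concentrations for 72 h at 37 °C. Alamar Blue (20%) was added and fluorescence read at ex 485 / em 590 nm. IC50 is the dose inhibiting growth by 50%. Means of ≥3 independent determinations.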

[14] = system: LoVo; assay: Dose required to inhibit cell growth was determined against LoVo cell line of human adenocarcinoma; NA= Not active represents IC50 >400 uM; type: functional, cell-based; in short: as §2
[15] = system: P388; assay: Dose required to inhibit cell growth was determined against P388D1 cell line of murine lymphocytotic leukemia; NA= Not active represents IC50 >400 uM; type: functional, cell-based; conditions: Mus musculus; in short: as §2
[16] = system: CHO; assay: Dose required to inhibit cell growth was determined against CHO cell line; Not active represents IC50 >400 uM; type: functional, cell-based; conditions: Cricetulus griseus; in short: as §2
[17] = system: MDA-MB-231; assay: Dose required to inhibit cell growth was determined against MDA-MB-231 cell line of human non-hormone dependent breast carcinoma; Not active represents IC50 >400 uM; type: functional, cell-based; in short: as §2

Row | SMILES | IC50 [1] | Activity [2] | IC50 [3] | IC50 [4] | IC50 [5] | Activity [6] | IC50 [7] | IC50 [8] | IC50 [9] | Activity [10] | Activity [11] | DNA damage [12] | NA [13] | NA [14] | NA [15] | NA [16] | NA [17]
1 | CCC(C)c1ccc(NC(=O)NCCCl)cc1 (stereo unspecified) | 4 µM | 100% | 3.6 µM | 1.3 µM | 1.3 µM | 76% | 3.1 µM | 2.2 µM | 2.4 µM | 3.1 A570 min-1 | 100% |  |  |  |  |  | 
2 | CC(Cl)CNC(=O)Nc1ccc(C(C)(C)C)cc1 (stereo unspecified) | 52 µM |  | 21 µM | 23 µM | 6 µM |  | 52 µM |  |  |  |  |  |  |  |  |  | 
3 | CC(C)c1ccc(NC(=O)NCCCl)cc1 | 3.2 µM | 100% | 5 µM | 1.3 µM | 1.2 µM | 65% | 2.5 µM | 1 µM | 2.1 µM | 3 A570 min-1 | 100% |  |  |  |  |  | 
4 | CCc1ccc(NC(=O)NCCCl)cc1 | 6.4 µM |  | 6.4 µM | 2.5 µM | 2.7 µM |  | 5 µM | 3.2 µM | 5.2 µM |  |  |  |  |  |  |  | 
5 | O=C(NCCCl)Nc1cccc2ccccc12 | 106 µM |  |  | 107 µM | 118 µM |  | 150 µM | 150 µM | 130 µM |  |  |  |  |  |  |  | 
6 | CCCCCc1ccc(NC(=O)NCCCl)cc1 | 13 µM | 99% | 12 µM | 6.1 µM | 5.4 µM | 40% | 12 µM | 5.2 µM | 7.3 µM | 2.9 A570 min-1 | 100% | 1.93 10e7 exchanged dCps (ng of DNA) |  |  |  |  | 
7 | O=C(NCCCl)Nc1ccc(Cl)cc1 | 19 µM |  | 14 µM | 9.1 µM | 9.6 µM |  | 31 µM | 23 µM | 11 µM |  |  |  |  |  |  |  | 
8 | Cc1cc(C)c(NC(=O)NCCCl)c(C)c1 |  |  |  |  |  |  |  |  |  |  |  |  | inactive | inactive | inactive |  | 
9 | CCCCCCCc1ccc(NC(=O)NCCCl)cc1 | 22 µM |  | 25 µM | 16 µM | 13 µM |  | 30 µM | 15 µM | 18 µM |  |  |  |  |  |  |  | 
10 | Cc1ccccc1NC(=O)NCCCl |  |  |  |  |  |  |  |  |  |  |  |  | inactive | inactive | inactive |  | 
11 | CC(C)Cc1ccc(NC(=O)NCCCl)cc1 | 23 µM |  | 21 µM | 11 µM | 11 µM |  | 24 µM |  |  |  |  |  |  |  |  |  | 
12 | CC(C)(C)Cc1ccc(NC(=O)NCCCl)cc1 | 35 µM |  | 36 µM | 21 µM | 19 µM |  | 34 µM |  |  |  |  |  |  |  |  |  | 
13 | CC(C)(C)c1ccc(NC(=O)NCCCl)cc1 | 6.3 µM | 100% | 9.1 µM | 3.5 µM | 3 µM | 44% | 6.2 µM | 4.1 µM | 5.2 µM | 3.1 A570 min-1 | 100% | 2.22 10e7 exchanged dCps (ng of DNA) |  |  |  |  | 
14 | CC(C)CCc1ccc(NC(=O)NCCCl)cc1 | 19 µM |  | 33 µM | 15 µM | 14 µM |  | 32 µM |  |  |  |  |  |  |  |  |  | 
15 | CCCNC(=O)Nc1ccc(C(C)CC)cc1 (stereo unspecified) |  |  | 133 µM | 106 µM | 30 µM |  |  |  |  |  |  |  |  |  |  | inactive | inactive
16 | Cc1cc(C)cc(NC(=O)NCCCl)c1 | 24.7 µM |  | 20 µM | 10 µM | 8.8 µM |  | 20 µM | 8.8 µM | 8.6 µM |  |  |  |  |  |  |  | 
